Laboratory results as given in ChEMBL document CHEMBL4316661, “Securinega Alkaloids from the Twigs of Securinega suffruticosa and Their Biological Activities” (J Nat Prod, 2019).

Tests used:
[1] = Cytotoxicity against rat C6 cells assessed as cell viability at 20 uM after 24 hrs by MTT assay relative to control; format: cell-based; details: read-out: Activity
In short: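 C6 cells treated with 20 μM of each compound. Viability determined by MTT assay and expressed as a percentage. Means ± SD of three independent experiments.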

SK-OV-3 = assay: Cytotoxicity against human SKOV3 cells after 48 hrs by SRB assay; format: cell-based; details: SK-OV-3, 48 h
SK-MEL-2 = assay: Cytotoxicity against human SK-MEL-2 cells after 48 hrs by SRB assay; format: cell-based; details: SK-MEL-2, 48 h
HCT-15 = assay: Cytotoxicity against human HCT15 cells after 48 hrs by SRB assay; format: cell-based; details: HCT-15, 48 h
A549 = assay: Cytotoxicity against human A549 cells after 48 hrs by SRB assay; format: cell-based; details: A549, 48 h
C6 = assay: Neuroprotective activity in rat C6 cells assessed as NGF secretion at 20 uM after 24 hrs by ELISA relative to control; format: functional
In short: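 C6 cells given 20 μM of each compound for 24 h. NGF secreted into the C6-conditioned medium quantified by ELISA, as a percentage of the untreated control (set at 100%). Means ± SD of three independent experiments.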

BV-2 [2] = assay: (§1) Cytotoxicity against mouse BV2 cells assessed as cell viability at 20 uM after 24 hrs by MTT assay relative to control; format: cell-based; details: bv-2, 24 h, 20 µM
In short: (§2)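 BV-2 microglia exposed to 20 μM of each compound. Viability read by MTT and given as a percentage. Means ± SD of three independent experiments.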

BV-2 [3] = assay: Antiinflammatory activity in mouse BV2 cells assessed as inhibition of LPS-induced nitrite production after 24 hrs by Griess assay; format: functional, cell-based; details: BV-2, 24 h
In short: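 LPS-activated murine microglial BV-2 cells. IC50 taken as the concentration (μM) giving 50% inhibition of NO production. Means of three independent experiments, as means ± SD.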

[4] = as §1; format: cell-based, BV-2; details: BV2 cells, read-out: Activity; in short: as §2

SMILES | viability at 24 h, 20 µM [1] | IC50 (SK-OV-3) | IC50 (SK-MEL-2) | IC50 (HCT-15) | IC50 (A549) | Activity (C6) | Activity (BV-2 [2]) | IC50 (BV-2 [3]) | viability at 24 h, 20 µM [4]
O=C1C=C2C=C[C@@H]3C[C@@]2(O1)[C@@H]1CCC(=O)C(=O)N31 | 101% | > 10 µM | > 10 µM | > 10 µM | > 10 µM | 172.7% |  |  | 
O=C1C=C2C=C[C@@H]3C[C@@]2(O1)[C@@]1(O)[C@H]2O[C@H]2CCN31 |  | 3.4 µM | 1.9 µM | 1.5 µM | 6.8 µM |  | Toxic |  | 
CO[C@H]1CCN2[C@@H]3C=CC4=CC(=O)O[C@]4(C3)[C@@H]2C1 |  | > 10 µM | > 10 µM | > 10 µM | > 10 µM |  |  | 31.5 µM | 88.7%
CO[C@H]1CCN2O[C@H]3C=CC[C@@]4(OC(=O)C=C34)[C@@H]2C1 |  | > 10 µM | > 10 µM | > 10 µM | > 10 µM |  |  |  | 
O=C1C=C2C=CCC[C@]2(c2ccccn2)O1 |  | > 10 µM | > 10 µM | > 10 µM | > 10 µM |  |  |  | 
O=C1C=C2C=C[C@@H]3C[C@@]2(O1)[C@@H]1[C@H]2O[C@H]2CCN31 | 101% | > 10 µM | > 10 µM | > 10 µM | > 10 µM | 145.3% |  | 12.6 µM | 92.8%
O=C1C=C2C=C[C@H](O)C[C@@H]2O1 |  | > 10 µM | > 10 µM | > 10 µM | > 10 µM |  |  |  | 
O=C1C=C2C=C[C@H]3C[C@]2(O1)[C@H]1CCCCN1O3 |  | > 10 µM | > 10 µM | > 10 µM | > 10 µM |  |  | 12.1 µM | 96.7%
O=C1C=C2C=C[C@H](O)C[C@]2(c2ccccn2)O1 |  | > 10 µM | > 10 µM | > 10 µM | > 10 µM |  |  |  | 
CO[C@H]1CCN2O[C@]34C=C[C@H](O)C[C@]3(OC(=O)C4)[C@@H]2C1 |  | > 10 µM | > 10 µM | > 10 µM | > 10 µM |  |  |  | 
O=C1C=C2C=C[C@H]3C[C@@]2(O1)[C@@H]1C[C@@H](O)CCN1O3 |  | > 10 µM | > 10 µM | > 10 µM | > 10 µM |  |  |  | 
CO[C@H]1CCN2[C@@H]3C=CC4=CC(=O)O[C@]4(C3)[C@H]2C1 |  | > 10 µM | > 10 µM | > 10 µM | > 10 µM |  |  | 7.7 µM | 108%
COc1cc([C@@H]2c3cc4c(cc3[C@@H](O[C@@H]3O[C@@H]5CO[C@@H](C)O[C@H]5[C@H](O)[C@H]3O)[C@H]3COC(=O)[C@H]23)OCO4)cc(OC)c1O [ETOPOSIDE] |  | 1.8 µM | 0.3 µM | 0.3 µM | 0.7 µM |  |  |  | 
CO[C@H]1CCN2O[C@@H]3C=CC4=CC(=O)O[C@]4(C3)[C@@H]2C1 [SECURINEGA AMAMINE D] |  | > 10 µM | > 10 µM | > 10 µM | > 10 µM |  |  | 23.9 µM | 86.5%
O=C1C=C2C=C[C@@H]3C[C@@]2(O1)[C@H]1CCCCN31 [SECURININE] | 102% | > 10 µM | > 10 µM | > 10 µM | > 10 µM | 141.1% |  | 1.1 µM | 101%
CCCCC/C=C/C(=O)CCc1ccc(O)c(OC)c1 [SHOGAOL] | 112% |  |  |  |  | 138.7% |  |  | 
CNC(=N)NCCC[C@H](N)C(=O)O [TILARGININE] |  |  |  |  |  |  |  |  | 99.7%
